Our source for the inhibition values is ChEMBL document CHEMBL2203171, “The use of small molecule probes to study spatially separated stimulus-induced signaling pathways” (Bioorg Med Chem Lett, 2012).

The source made the active and inactive calls. No cut-off for these calls is given here.

Common to all, as to assay type: cell-based
The target of test [1] is T1, Toll-like receptor 3 (Mus musculus) (UniProt Q99MB1).
T1 sequence (whole entry): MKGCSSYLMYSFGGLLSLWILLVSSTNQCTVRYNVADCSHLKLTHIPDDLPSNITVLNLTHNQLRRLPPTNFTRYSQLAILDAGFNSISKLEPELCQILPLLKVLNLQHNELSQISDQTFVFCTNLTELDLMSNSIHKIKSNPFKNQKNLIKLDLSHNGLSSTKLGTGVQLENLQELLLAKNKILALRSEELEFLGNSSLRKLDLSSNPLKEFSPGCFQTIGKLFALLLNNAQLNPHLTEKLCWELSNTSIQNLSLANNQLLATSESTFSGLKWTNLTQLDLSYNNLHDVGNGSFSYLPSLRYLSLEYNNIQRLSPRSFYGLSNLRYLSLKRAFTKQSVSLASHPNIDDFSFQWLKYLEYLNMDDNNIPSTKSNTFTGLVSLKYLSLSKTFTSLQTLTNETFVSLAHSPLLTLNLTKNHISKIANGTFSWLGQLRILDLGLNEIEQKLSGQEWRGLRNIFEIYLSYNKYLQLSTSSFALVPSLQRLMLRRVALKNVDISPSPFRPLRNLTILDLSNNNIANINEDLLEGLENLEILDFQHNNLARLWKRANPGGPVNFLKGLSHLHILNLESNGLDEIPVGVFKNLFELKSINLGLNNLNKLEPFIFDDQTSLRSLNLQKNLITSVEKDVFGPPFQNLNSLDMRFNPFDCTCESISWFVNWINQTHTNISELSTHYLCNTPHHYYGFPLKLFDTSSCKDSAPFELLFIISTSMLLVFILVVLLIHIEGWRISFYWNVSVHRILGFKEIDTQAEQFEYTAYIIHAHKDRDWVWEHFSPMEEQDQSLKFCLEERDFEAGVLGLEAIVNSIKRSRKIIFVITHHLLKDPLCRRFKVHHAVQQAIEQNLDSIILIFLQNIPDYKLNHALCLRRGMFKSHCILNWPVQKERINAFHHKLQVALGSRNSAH
As to the kind of experiment: Inhibition of TRIF recruitment to TLR3 in C57BL/6 mouse BMDM cells assessed as inhibition of pI:pC-induced IkappaBalpha phosphorylation up to 90 mins by Western blot analysis. The method, boiled down: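 Bone marrow macrophages from C57BL/6 mice, grown in 70% growth medium (DMEM, 10% FBS) plus 30% L929-conditioned medium and given fresh medium 12-14 h before stimulation. Stimuli: IL-1 40 ng/ml, HKSA ~10^8 cfu/ml, pI:pC 50 μg/ml or CpG 10 μg/ml, ± compound at 10 μM (final) added from a 200x DMSO stock. IκBα and p38 profiled by immunoblot. Three independent experiments, quantitated and normalized.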

The target in test [2] is T2, Inhibitor of nuclear factor kappa-B kinase subunit beta (Mus musculus) (UniProt O88351).
T2 sequence (whole entry): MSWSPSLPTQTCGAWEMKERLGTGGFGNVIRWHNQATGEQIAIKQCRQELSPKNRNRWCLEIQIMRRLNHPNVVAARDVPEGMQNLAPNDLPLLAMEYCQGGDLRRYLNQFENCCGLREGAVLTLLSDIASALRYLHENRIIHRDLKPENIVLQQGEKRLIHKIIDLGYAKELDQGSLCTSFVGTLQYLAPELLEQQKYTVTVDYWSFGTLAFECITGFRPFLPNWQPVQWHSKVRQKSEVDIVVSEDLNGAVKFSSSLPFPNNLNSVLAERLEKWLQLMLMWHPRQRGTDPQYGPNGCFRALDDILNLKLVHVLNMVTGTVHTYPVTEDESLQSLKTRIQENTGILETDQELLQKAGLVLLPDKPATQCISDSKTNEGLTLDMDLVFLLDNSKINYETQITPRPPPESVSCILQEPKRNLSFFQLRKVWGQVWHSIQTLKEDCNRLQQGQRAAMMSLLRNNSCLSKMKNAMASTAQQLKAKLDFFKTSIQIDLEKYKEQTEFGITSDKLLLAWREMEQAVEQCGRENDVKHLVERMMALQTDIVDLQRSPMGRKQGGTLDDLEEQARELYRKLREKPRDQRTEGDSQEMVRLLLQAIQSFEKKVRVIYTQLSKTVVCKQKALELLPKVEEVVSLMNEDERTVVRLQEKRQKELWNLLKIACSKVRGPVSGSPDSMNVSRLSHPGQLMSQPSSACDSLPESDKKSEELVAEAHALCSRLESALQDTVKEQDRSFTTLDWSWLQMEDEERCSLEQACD
As to the kind of experiment: Inhibition of IKKbeta in C57BL/6 mouse BMDM cells assessed as inhibition of TNFalpha-induced RelA phosphorylation at 25 uM after 5 mins by Western blot analysis. A digest of the protocol:
(§1)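 C57BL/6 marrow-derived macrophages were cultured in 70% growth medium/30% L929-conditioned medium and refreshed 12-14 h before stimulation. Stimuli were TNF 40 ng/ml or LPS 100 ng/ml, ± compound at 25 μM from a 200x DMSO stock. Western blots tracked IKK, p38, IκBα and phospho-RelA. Results from three independent experiments were quantitated and normalized.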

Test [3] deals with T2, Inhibitor of nuclear factor kappa-B kinase subunit beta (Mus musculus). In words: Inhibition of IKKbeta in C57BL/6 mouse BMDM cells assessed as inhibition of TNFalpha-induced phosphorylation at 25 uM after 5 mins by Western blot analysis. A digest of the protocol: as §1
(In general: Immunoblotting shows a protein as a band on a membrane.)

Regarding `O=C(CCCCCCCC(=O)ON1C(=O)CCC1=O)Oc1ccc2cc(C(C(=O)NCc3ccccc3)N(C(=O)Cc3ccc4c(c3)OCO4)C3CC3)ccc2c1` (centres undefined), the inhibition entry in test [1] is “Active”. The inhibition entry in test [2] and in test [3] was “inactive” in each case.

As for `O=C(CCCCCN1C(=O)C=CC1=O)Oc1ccc2cc(C(C(=O)NCc3ccccc3)N(C(=O)Cc3ccc4c(c3)OCO4)C3CC3)ccc2c1` (centres undefined), the inhibition result in test [1] is “Active”. In addition, the inhibition result in test [2] and in test [3] was “inactive” each time.

Turning to `O=C(CCCCCN1C(=O)CCC1=O)Oc1ccc2cc(C(C(=O)NCc3ccccc3)N(C(=O)Cc3ccc4c(c3)OCO4)C3CC3)ccc2c1` (centres undefined), in test [1], the inhibition result was “Active”. The inhibition result in test [2] and in test [3] was “inactive” throughout.
